Measured values gathered from unrelated publications.
Each line is one published result; the experiments were not run side by side.
Observed: metabolic stability
Host: human

Structure (SMILES)	system	conditions	scaled CLint [mL/min/kg]
CC(=O)N(C)C1CCN(c2cc(F)cc(NC(=O)c3cc4c(F)ccc(C)c4[nH]3)c2)C1 (centres unmarked)	hepatocytes	0.5 µM, 2 h	64
Cc1nc2ccc(C(=O)N3CCC4(CC3)Cc3cnn(C(C)C)c3C(O)C4)cc2[nH]1 (centres unmarked)	liver microsomes	–	< 8
O=C1c2ccc(COc3cccc(F)c3)nc2CCN1c1ccc(F)cc1	liver microsomes	–	8.8
CC(=O)Nc1cc(Nc2cc(NC3CC3)n3ncc(C#N)c3n2)ccc1N1CCC[C@H](O)C1	hepatocytes	1 µM, serum-free	73
Nc1nc(-c2cccc(NC(=O)Nc3cccc(-c4c[nH]c(N)n4)c3)c2)c[nH]1	liver microsomes	5 µM, pH 7.4	< 20.8
Cc1coc([C@H]2C[C@H]3[C@@H](C)SC(N)=N[C@@]3(c3ccc(F)cc3F)CO2)n1	liver microsomes	–	< 8
Nc1nc(-c2ccc(NC(=O)Nc3ccc(-c4c[nH]c(N)n4)c(F)c3)cc2F)c[nH]1	liver microsomes	5 µM, pH 7.4	< 20.8
O=C1c2ccc(COc3ccccc3)nc2CCN1c1ccc(F)cc1	liver microsomes	–	18
O=C(c1ccc(F)cc1)C1CCN(CCn2c(=O)[nH]c3ccccc3c2=O)CC1	liver microsomes	–	44.8
C[C@H]1SC(N)=N[C@@]2(c3ccc(F)cc3F)CO[C@@H](c3cnn(C)c3)C[C@@H]12	liver microsomes	–	< 8
Cc1ccc(F)c2cc(C(=O)N[C@@H]3CCC[C@H](N4CCN(S(C)(=O)=O)CC4)C3)[nH]c12	hepatocytes	0.5 µM, 2 h	41
Nc1nc(-c2ccc(NC(=O)Nc3cc(Br)cc(Br)c3)cc2)c[nH]1	liver microsomes	5 µM, pH 7.4	< 10.4
Cn1cc([C@H]2C[C@H]3[C@@H](CF)SC(N)=N[C@@]3(c3ccc(F)cc3F)CO2)cn1	liver microsomes	–	< 8
O=C1c2ncc(COc3ccccc3)cc2CCN1c1ccc(F)cc1	liver microsomes	–	19
CC(F)(F)CN1Cc2cc(C(F)(F)F)ncc2C2=CN=C(NCc3c(F)ccc4c3CCO4)N3C=NC(C1=O)C23 (centres unmarked)	liver microsomes	100 µM, 30 min	9.9
COc1ccc2nc3cc(Cl)ccc3c(Nc3cc(CN4CCCC4)c(O)c(CN4CCCC4)c3)c2n1	hepatocytes	1 µM	3.8
Cn1cc([C@H]2C[C@H]3CSC(N)=N[C@@]3(c3ccc(F)cc3F)CO2)cn1	liver microsomes	–	9.1
CC(C)(C)n1cc2c(n1)C(O)CC1(CCN(C(=O)c3ccc4[nH]ncc4c3)CC1)O2 (centres unmarked)	liver microsomes	–	< 8.8
Cc1coc([C@H]2C[C@H]3[C@@H](CF)SC(N)=N[C@@]3(c3ccc(F)cc3F)CO2)n1	liver microsomes	–	27.8
Cc1cccnc1C(=O)Nc1ccc(N2C(=O)c3cccc(Cl)c3C2=O)c(Cl)c1	liver microsomes	1 µM, pH 7.4	16.1
